Laboratory results taken from ChEMBL document CHEMBL4002595, “Metadynamics for Perspective Drug Design: Computationally Driven Synthesis of New Protein-Protein Interaction Inhibitors Targeting the EphA2 Receptor” (J Med Chem, 2017).
Values after ≈ are worked out from the molar mass of the structure shown. Active and inactive are the calls of the source. The rule behind the calls is not given here.

Key:
Ephrin type-A receptor 2 = Ephrin type-A receptor 2 (Mus musculus, UniProt Q03145); test: Displacement of biotinylated ephrin-A1-Fc from recombinant mouse EphA2 receptor preincubated for 1 hr followed by biotinylated ephrin-A1-Fc addition measured after 4 hrs by ELISA method
[1] = target: Ephrin type-A receptor 2 (Mus musculus) (UniProt Q03145); test: Displacement of biotinylated ephrin-A1-Fc from recombinant mouse EphA2 receptor up to 100 uM preincubated for 1 hr followed by biotinylated ephrin-A1-Fc addition measured after 4 hrs by ELISA method
Procedure, shortened: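 EphA2-Fc (1 µg mL⁻¹ in PBS pH 7.4) was coated overnight at 4 °C, then blocked with PBS + 0.5% BSA for 1 h at 37 °C. Compounds in 1% DMSO were added for 1 h at 37 °C. Biotinylated ephrin-A1-Fc was then added at its K_D for 4 h at 37 °C. Detection used streptavidin-HRP (20 min, RT), TMB/H₂O₂, HCl stop and A450. IC₅₀ came from one-site competition nonlinear regression; mean of ≥3 independent experiments.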

Liver [2] = test: Drug level in mouse liver microsomes treated with (S)-3-((S)-4-((5R,8R,9S,10S,13R,14S,17R)-3-hydroxy-10,13-dimethylhexadecahydro-1H-cyclopenta[a]phenanthren-17-yl)pentanamido)-4-(1H-indol-3-yl)butanoic acid by HPLC-ESI-MS/MS analysis
[3] = n-Octanol-buffer partition co-efficient, log D of the compound at pH 7.4 incubated overnight by shake-flask method; format: physicochemical
Procedure, shortened: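 Shake-flask n-octanol/buffer partition at 25 ± 3 °C against 50 mM MOPS pH 7.4, ionic strength 0.15 M with KCl. Pre-saturated phases equilibrated overnight. Each phase diluted in MeOH with internal standard and analysed by HPLC-ESI-MS/MS. Mean of three independent partitions using different octanol/buffer volume ratios.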

[4] = Tmax in mouse at 30 mg/kg, administered as single dose via oral gavage by HPLC-ESI-MS/MS analysis; format: ADME, organism-based; settings: in vivo
Procedure, shortened: (§1)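 Male mice, fasted, groups of four; single oral gavage at 30 mg/kg in 0.5% methylcellulose (10/90 v/v). Tail-puncture blood at 5-7 time points between 15 and 1440 min, centrifuged 5000 rpm 10 min, plasma stored at -20 °C, quantified by HPLC-ESI-MS/MS. Reported as means ± SEM.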

[5] = Kinetic solubility in MOPS buffer at pH 7.4 measured after 4 hrs by HPLC-ESI-MS/MS analysis; format: physicochemical; settings: read-out: Kinetic_solubility
Procedure, shortened: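 DMSO stock (10 mM) diluted into 50 mM MOPS pH 7.4, ionic strength 0.15 M with KCl, final 1% DMSO. Agitated 4 h at 25 ± 3 °C, centrifuged 1,000 g 10 min. Supernatant diluted 1:1 with MeOH containing internal standard, quantified by HPLC-ESI-MS/MS against per-compound MeOH calibration curves.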

[6] = Stability in mouse plasma assessed as compound remaining at 1 uM after 24 hrs by HPLC-ESI-MS/MS analysis; format: ADME, cell-free; settings: read-out: Stability
Procedure, shortened: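 Mouse plasma diluted to 80% (v/v) with 100 mM PBS pH 7.4. Compound added at 1 μM final with 1% v/v DMSO, held at 37 °C. Aliquots taken at intervals, quenched with two volumes MeCN, centrifuged 9,000 g 10 min at 4 °C. Percent remaining measured by HPLC-ESI-MS/MS.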

[7] = Cmax in mouse at 30 mg/kg, administered as single dose via oral gavage by HPLC-ESI-MS/MS analysis; format: ADME, organism-based; set-up: dose 30 mg/kg, route oral; settings: in vivo; procedure, shortened: as §1
[8] = Half-life in mouse liver microsomes at 1 uM in presence of NADPH by HPLC-ESI-MS/MS analysis; format: ADME, microsome
Plasma [9] = test: Drug uptake in mouse plasma at 30 mg/kg, administered as single dose via oral gavage after 120 min by HPLC-ESI-MS/MS analysis; settings: in vivo
Liver [10] = test: Drug metabolism in mouse liver microsomes assessed as (S)-3-((S)-4-((5R,8R,9S,10S,13R,14S,17R)-10,13-dimethyl-3-oxohexadecahydro-1H-cyclopenta[a]phenanthren-17-yl)pentanamido)-4-(1H-indol-3-yl)butanoic acid formation by HPLC-ESI-MS/MS analysis; format: ADME, microsome
Plasma [11] = test: Drug uptake in mouse plasma at 30 mg/kg, administered as single dose via oral gavage after 24 hrs by HPLC-ESI-MS/MS analysis; format: ADME, organism-based; settings: in vivo
Procedure, shortened: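 Male mice (fasted, four per group) received a single esophageal gavage of 30 mg/kg in 0.5% methylcellulose. Tail-puncture blood was taken at 5–7 time points between 15 and 1440 min. Plasma was separated by centrifugation (5000 rpm, 10 min), stored at –20 °C and quantified by HPLC-ESI-MS/MS. Data are means ± SEM.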

Ephrin type-A receptor 2 (Mus musculus), sequence (Q03145 whole entry): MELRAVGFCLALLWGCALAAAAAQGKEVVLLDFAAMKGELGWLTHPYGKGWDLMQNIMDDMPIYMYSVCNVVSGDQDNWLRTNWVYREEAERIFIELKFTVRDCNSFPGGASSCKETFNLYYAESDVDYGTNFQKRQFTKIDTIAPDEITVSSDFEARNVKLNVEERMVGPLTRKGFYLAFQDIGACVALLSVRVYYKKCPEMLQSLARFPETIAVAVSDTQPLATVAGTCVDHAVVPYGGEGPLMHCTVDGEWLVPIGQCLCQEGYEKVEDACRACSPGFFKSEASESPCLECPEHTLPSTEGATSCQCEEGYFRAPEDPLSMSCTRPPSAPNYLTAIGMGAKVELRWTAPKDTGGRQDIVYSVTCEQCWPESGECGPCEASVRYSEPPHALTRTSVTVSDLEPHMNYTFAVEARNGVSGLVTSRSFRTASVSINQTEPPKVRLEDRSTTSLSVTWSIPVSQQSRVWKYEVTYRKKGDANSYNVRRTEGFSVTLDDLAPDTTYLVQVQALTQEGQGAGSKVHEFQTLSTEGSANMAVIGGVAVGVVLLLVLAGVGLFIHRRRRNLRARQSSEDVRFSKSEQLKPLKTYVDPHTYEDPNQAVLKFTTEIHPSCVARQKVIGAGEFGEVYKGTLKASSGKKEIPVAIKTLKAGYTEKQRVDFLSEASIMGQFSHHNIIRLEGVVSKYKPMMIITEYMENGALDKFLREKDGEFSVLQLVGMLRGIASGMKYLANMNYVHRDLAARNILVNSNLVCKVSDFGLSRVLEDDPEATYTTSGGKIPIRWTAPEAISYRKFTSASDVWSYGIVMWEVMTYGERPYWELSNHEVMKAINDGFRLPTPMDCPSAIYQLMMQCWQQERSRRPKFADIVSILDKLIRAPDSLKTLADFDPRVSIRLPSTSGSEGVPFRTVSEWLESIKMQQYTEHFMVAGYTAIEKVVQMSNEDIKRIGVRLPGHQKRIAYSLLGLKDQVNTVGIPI
Ephrin type-A receptor 2, sequence (Q03145 whole entry): as above

CSCC[C@@H](CC(=O)O)NC(=O)CC[C@@H](C)[C@H]1CC[C@H]2[C@@H]3CC[C@@H]4C[C@H](O)CC[C@]4(C)[C@H]3CC[C@]12C
IC50 (Ephrin type-A receptor 2): 83 µM

C[C@H](CCC(=O)NCCCCC(=O)O)[C@H]1CC[C@H]2[C@@H]3CC[C@@H]4C[C@H](O)CC[C@]4(C)[C@H]3CC[C@]12C
inhibition [1]: inactive

C[C@H](CCC(=O)N[C@H](CC(=O)O)Cc1c[nH]c2ccccc12)[C@H]1CC[C@H]2[C@@H]3CC[C@@H]4CCCC[C@]4(C)[C@H]3CC[C@]12C
IC50 (Ephrin type-A receptor 2): 28 µM

C[C@H](CCC(=O)NCCCC(=O)O)[C@H]1CC[C@H]2[C@@H]3CC[C@@H]4C[C@H](O)CC[C@]4(C)[C@H]3CC[C@]12C
inhibition [1]: inactive

CO/N=C1\CC[C@@]2(C)[C@H](CC[C@@H]3[C@@H]2CC[C@]2(C)[C@@H]([C@H](C)CCC(=O)N[C@H](CC(=O)O)Cc4c[nH]c5ccccc45)CC[C@@H]32)C1
IC50 (Ephrin type-A receptor 2): 13 µM

C[C@H](CCC(=O)O)[C@H]1CC[C@H]2[C@@H]3CC[C@@H]4C[C@H](O)CC[C@]4(C)[C@H]3CC[C@]12C [LITHOCHOLIC ACID]
IC50 (Ephrin type-A receptor 2): 79 µM

C[C@H](CCC(=O)N[C@H](CC(=O)O)Cc1c[nH]c2ccccc12)[C@H]1CC[C@H]2[C@@H]3CC[C@@H]4CC(=O)CC[C@]4(C)[C@H]3CC[C@]12C
Drug metabolism (Liver [2]): Metabolite_Detected

CC(C)C[C@@H](CC(=O)O)NC(=O)CC[C@@H](C)[C@H]1CC[C@H]2[C@@H]3CC[C@@H]4C[C@H](O)CC[C@]4(C)[C@H]3CC[C@]12C
inhibition [1]: inactive

C[C@H](CCC(=O)N[C@H](CC(=O)O)c1ccccc1)[C@H]1CC[C@H]2[C@@H]3CC[C@@H]4C[C@H](O)CC[C@]4(C)[C@H]3CC[C@]12C
IC50 (Ephrin type-A receptor 2): 14 µM

C[C@H](CCC(=O)N[C@H](CC(=O)O)Cc1cccc2ccccc12)[C@H]1CC[C@H]2[C@@H]3CC[C@@H]4C[C@H](O)CC[C@]4(C)[C@H]3CC[C@]12C
IC50 (Ephrin type-A receptor 2): 3.9 µM

CC(C)[C@@H](CC(=O)O)NC(=O)CC[C@@H](C)[C@H]1CC[C@H]2[C@@H]3CC[C@@H]4C[C@H](O)CC[C@]4(C)[C@H]3CC[C@]12C
IC50 (Ephrin type-A receptor 2): 10 µM

C[C@H](CCC(=O)N[C@@H](CCc1ccccc1)CC(=O)O)[C@H]1CC[C@H]2[C@@H]3CC[C@@H]4C[C@H](O)CC[C@]4(C)[C@H]3CC[C@]12C
inhibition [1]: inactive

C[C@H](CCC(=O)N[C@H](CC(=O)O)Cc1ccccc1)[C@H]1CC[C@H]2[C@@H]3CC[C@@H]4C[C@H](O)CC[C@]4(C)[C@H]3CC[C@]12C
IC50 (Ephrin type-A receptor 2): 18 µM

C[C@H](CCC(=O)N[C@H](CC(=O)O)Cc1c[nH]c2ccccc12)[C@H]1CC[C@H]2[C@@H]3CC[C@@H]4C/C(=N/O)CC[C@]4(C)[C@H]3CC[C@]12C
logD [3]: 4.23 | Tmax [4]: 1 h | IC50 (Ephrin type-A receptor 2): 3.1 µM | solubility kinetic at 4 h [5]: 51.9 µM (≈ 30.6 µg/mL) | remaining at 24 h, 1 µM [6]: 93.7% | Cmax [7]: 400 nM | half-life at 1 µM [8]: 1.01 h

C[C@H](CCC(=O)NCCS(=O)(=O)O)[C@H]1CC[C@H]2[C@@H]3CC[C@@H]4C[C@H](O)CC[C@]4(C)[C@H]3CC[C@]12C [TAUROLITHOCHOLIC ACID]
IC50 (Ephrin type-A receptor 2): 72 µM

C[C@H](CCC(=O)N[C@H](CC(=O)O)Cc1c[nH]c2ccccc12)[C@H]1CC[C@H]2[C@@H]3CC[C@@H]4C[C@H](O)CC[C@]4(C)[C@H]3CC[C@]12C
Drug uptake (Plasma [9]): Active | solubility kinetic at 4 h [5]: 31.8 µM (≈ 18.3 µg/mL) | Cmax [7]: 10 nM | half-life at 1 µM [8]: 0.28 h | Drug metabolism (Liver [10]): Metabolite_Detected

C[C@H](CCC(=O)N[C@H](CC(=O)O)Cc1csc2ccccc12)[C@H]1CC[C@H]2[C@@H]3CC[C@@H]4C[C@H](O)CC[C@]4(C)[C@H]3CC[C@]12C
IC50 (Ephrin type-A receptor 2): 1.8 µM

COC(=O)CCNC(=O)CC[C@@H](C)[C@H]1CC[C@H]2[C@@H]3CC[C@@H]4C[C@H](O)CC[C@]4(C)[C@H]3CC[C@]12C
inhibition [1]: inactive

C[C@H](CCC(=O)NCCC(=O)O)[C@H]1CC[C@H]2[C@@H]3CC[C@@H]4C[C@H](O)CC[C@]4(C)[C@H]3CC[C@]12C
IC50 (Ephrin type-A receptor 2): 29 µM

C[C@H](CCC(=O)N[C@H](CC(=O)O)Cc1c[nH]c2ccccc12)[C@H]1CC[C@H]2[C@@H]3CC[C@@H]4C[C@H](OC(N)=O)CC[C@]4(C)[C@H]3CC[C@]12C
logD [3]: 5.01 | Tmax [4]: 1 h | IC50 (Ephrin type-A receptor 2): 0.8 µM | solubility kinetic at 4 h [5]: 18.7 µM (≈ 11.6 µg/mL) | remaining at 24 h, 1 µM [6]: 98.2% | Drug uptake (Plasma [11]): Active | Cmax [7]: 870 nM | half-life at 1 µM [8]: 2.6 h
